The list is not random: actives were taken first. Their share in the collection is about 1.5%.
NRP1-CendR mod = NRP-1/CendR interaction modulation; actives 0.85% (n = 360,000); inhibition, % at 25 µM; FAM-RPARPAR peptide binding to NRP-1, fluorescence polarization; AID 602438;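 active = inhibition or corrected inhibition above about 18%, plus a signal ratio from 0.5 to 1.5, limit read from the data, passing the limit was not always enough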
Target sequence (O14786 whole entry, looked up): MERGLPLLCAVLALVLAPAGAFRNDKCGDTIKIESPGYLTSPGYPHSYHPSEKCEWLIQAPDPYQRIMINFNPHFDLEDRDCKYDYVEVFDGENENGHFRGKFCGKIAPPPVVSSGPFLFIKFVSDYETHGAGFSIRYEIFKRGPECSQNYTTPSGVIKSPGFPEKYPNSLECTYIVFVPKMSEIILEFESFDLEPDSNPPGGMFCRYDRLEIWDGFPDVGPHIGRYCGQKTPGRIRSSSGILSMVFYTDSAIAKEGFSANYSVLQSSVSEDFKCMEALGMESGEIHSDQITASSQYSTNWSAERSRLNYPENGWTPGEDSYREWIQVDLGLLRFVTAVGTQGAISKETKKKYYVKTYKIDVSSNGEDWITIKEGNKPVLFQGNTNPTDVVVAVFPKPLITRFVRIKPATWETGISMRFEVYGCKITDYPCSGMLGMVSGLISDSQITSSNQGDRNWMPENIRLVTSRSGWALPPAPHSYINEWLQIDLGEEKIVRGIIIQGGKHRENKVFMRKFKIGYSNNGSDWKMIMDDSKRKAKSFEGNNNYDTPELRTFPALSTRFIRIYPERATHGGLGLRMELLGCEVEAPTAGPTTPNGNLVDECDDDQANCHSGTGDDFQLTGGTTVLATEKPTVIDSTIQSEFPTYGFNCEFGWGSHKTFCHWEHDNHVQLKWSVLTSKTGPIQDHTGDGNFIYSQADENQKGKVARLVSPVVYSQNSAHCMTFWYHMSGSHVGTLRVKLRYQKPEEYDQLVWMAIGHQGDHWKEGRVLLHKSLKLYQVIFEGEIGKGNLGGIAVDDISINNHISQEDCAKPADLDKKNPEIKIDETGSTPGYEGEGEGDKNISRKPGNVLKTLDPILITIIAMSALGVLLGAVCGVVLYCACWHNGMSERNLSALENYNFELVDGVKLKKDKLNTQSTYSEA
UCH37 DUB inh = human UCH37 deubiquitinating enzyme inhibition; Q9Y5K5; purified proteasome/UCH37, Ub-AMC cleavage fluorescence; inhibition, % (test concentration not listed); actives 0.33% (n = 330,000);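 active = mean inhibition over replicate wells above about 20%, limit read from the data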;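 also: 0% = compound-free wells with enzyme and 100% = wells lacking proteasome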
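Assay system: Proteasome-bound UCH37. Buffer or medium: pH 7.4 Tris-HCl (50 mM) with ovalbumin, ATP-MgCl2, DTT. Incubation: 30 min preincubation with enzyme, 25 min cleavage at room temperature. Measured by: fluorescence, ex 355 nm, em 460 nm. Read-out basis: percent inhibition. Control set: wells without proteasome as full block, compound-free enzyme plus substrate as uninhibited.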
DAGLB inhibitor = blocks human DAGLB lipase activity; Q8NCG7; HEK293T DAGLB membrane lysate, EnzChek fluorogenic substrate; inhibition, % at 5.17 µM; actives 0.059% (n = 340,000); AID 504411; in the data active = inhibition above about 34%;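 also: 0% = enzyme with vehicle and 100% = wells lacking enzyme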
MT1-MMP act inh = inhibitors of human MT1-MMP activation | actives 0.061% (n = 360,000) | GFP/RFP ratio change, % at 20 µM | AID 651647 | HT1080 RFP-PRO-GFP cells, GFP/RFP ratio fluorescence, overnight; percent of plate control window, DMSO zero | P50281;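 active = GFP/RFP ratio change of at least 30% with cell ATP level not reduced by more than half and red fluorescence within 50% of control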
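Compound: 20 µM single dose, 1% DMSO / System: HT1080 RFP-PRO-GFP cells / Controls: DMSO and RFP-L50D-GFP cell wells / Read-out basis: GFP/RFP fluorescence ratio / Schedule: overnight compound exposure at 37 °C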
Fh CTSL1 inh = cathepsin L1 inhibition, PFM18AAP counter-screen; inhibition, % at 5.96 µM; AID 1906; recombinant F. hepatica cathepsin L1, Z-Leu-Arg-MCA fluorescence; actives 0.49% (n = 300,000);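 active = inhibition above the mean of all tested compounds plus 3 SD, set per screening campaign, cut at about 17% in these data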;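 also: 0% = plate median of test compound wells and 100% = 1 µM Z-Phe-Ala-diazomethylketone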
The depositor's hits bear a star; i = inactive; x = no result shown.

SMILES	NRP1-CendR mod	UCH37 DUB inh	DAGLB inhibitor	MT1-MMP act inh	Fh CTSL1 inh
CCCOc1ccc(CCC(=O)NN=Cc2ccc([N+](=O)[O-])o2)cc1	x	7	x	x	x
CCNC(=O)C1CCCN1C(=O)C(CCCN=C(N)N)NC(=O)C(CC(C)C)NC(=O)C(Cc1cn(Cc2ccccc2)cn1)NC(=O)C(Cc1ccc(O)cc1)NC(=O)C(CO)NC(=O)C(Cc1c[nH]c2ccccc12)NC(=O)C(Cc1cnc[nH]1)NC(=O)C1CCC(=O)N1 (stereo not drawn)	-1	4	x	3	40*
CCOc1c2ccc(C(=O)NCCc3cccs3)cc2nn1CC	25*	-58	5	6	-3
CC(=O)NC(=O)c1cnn(-c2ccccc2)c1N	36*	1	-1	-2	-1
COc1cccc(C=NN2C(=O)NC3(CCCCC3)C2=O)c1O	x	0	x	x	x
Cc1c(NC(=O)C2(c3ccccc3)CCCC2)c(=O)n(-c2ccccc2)n1C	16	3	-5	2	1
Cc1ccc(C(=O)COC(=O)c2ccncc2)cc1[N+](=O)[O-]	5	3	0	3	-5
COc1ccc(C=NNC(=O)c2c(C)nc3ccccn23)cc1[N+](=O)[O-]	x	2	x	x	x
NCCCCCC(=O)NN=Cc1coc2ccccc2c1=O	x	-25	x	x	x
CCOC(=O)NN=C(C)c1ccc(-n2cnnn2)cc1	x	1	x	x	x
Cc1nc2ncnn2c(N2CCN(c3cccc(C(F)(F)F)c3)CC2)c1C	-1	5	6	-8	4
O=C(Nc1nc2c(s1)CCCC2)Oc1ccccc1	4	1	0	4	28*
CN(C)/C(=N\S(=O)(=O)c1ccccc1)c1ccccc1	27*	x	-1	-2	5
Cc1cc(NC(=O)C23CC4CC(CC(C4)C2)C3)n[nH]1	2	-1	2	-10	20*
CC(C)c1cc(=O)oc2c3c4c(cc12)CCCN4CCC3	-76	i	1	-48	4
COc1cccc(CNC(=O)COC(=O)C23CC4CC(CC(Cl)(C4)C2)C3)c1	1	1	-6	0	x
COCCNC(=O)c1onc(CSc2ccc(C)c(C)c2)c1C(=O)O	-5	4	5	4	3
COc1cc(C#N)ccc1OC(=O)Cc1cc(OC)c(OC)c(OC)c1	25*	7	3	-1	3
CCCCn1c(CCCNC(=O)c2ccco2)nc2ccccc21	22*	3	1	-1	1
COc1cc(C=NO)cc(Br)c1OCC(=O)NCc1ccccc1	x	2	x	x	x
O=C(c1ccc(S(=O)(=O)Cc2ccccc2Cl)c([N+](=O)[O-])c1)N1CCOCC1	17*	-1	1	2	5
CCCCN1CC(O)=C(c2nc3ccccc3[nH]2)C1=N	22*	-2	-1	4	4
CCc1onc(C)c1C(=O)Nc1ccc2c(c1)OCO2	-4	4	-2	0	19*
O=C(NCC1COc2ccccc2O1)Nc1ccccc1F (stereo not drawn)	19*	5	-1	2	0
CCc1ccc(NC(=S)N2CCN(C)CC2)cc1	21*	2	3	1	-2
SMILES	NRP1-CendR mod	UCH37 DUB inh	DAGLB inhibitor	MT1-MMP act inh	Fh CTSL1 inh
Cc1cc(C)c(S(=O)(=O)c2c(C)cccc2C)c(Cl)n1	-2	7	-3	0	-5
NC(=S)NN=Cc1c(O)ccc2ccccc12	x	3	x	x	x
COCCCNc1oc(-c2ccccc2Cl)nc1C#N	-2	-22	3	4	2
CC(O)C1CCC2C3CCC4CC(O)CCC4(C)C3C(=O)CC12C (stereo not drawn)	4	x	-2	-1	x
COc1ccc(N(C(=O)c2cccnc2)S(=O)(=O)c2ccc(F)cc2)cc1	-10	5	1	-1	-2
O=C(CSCCc1ccccn1)Nc1cccnc1	0	23*	-6	-1	9
CC(NC(=O)Nc1ccccn1)N1C(=O)C2C3C=CC(C3)C2C1=O (stereo not drawn)	-7	23*	0	-1	6
CN(Cc1nc2ccccc2c(=O)[nH]1)C(=O)COc1ccccc1Cc1ccccc1	31*	-3	1	4	x
CC1(C)Cc2ccccc2C(=O)N1	0	26*	1	0	0
CC(=O)Nc1ccc(NC(=O)Cn2nc(C(=O)Nc3ccc(C)cc3)ccc2=O)cc1	-15	2	0	1	47*
CC(=O)Oc1cccc(C=NNC(=O)C(=O)NN=Cc2cccc(OC(C)=O)c2)c1	x	3	x	x	x
CCn1c(SCC(=O)NN=Cc2cccs2)nc2ccccc21	x	3	x	x	x
Cc1ccc(NC2=C(Cl)C(=O)OC2OC(=O)c2ccco2)cc1 (stereo not drawn)	0	1	21	23	81*
CN(C)c1ccc(/C=N/Nc2nc3ccccc3o2)cc1	6	x	3	-1	-1
Cc1cc(O)c(C(C)C)cc1N=Nc1ccccc1C(=O)O	-80	19	31	22	5
FC(F)(F)c1ccc2c(c1)NCC1CCCN21 (stereo not drawn)	-12	-8	5	-58	22*
COC(=O)CCCCC1SCC2NC(=O)NC21O (stereo not drawn)	27*	x	-4	5	-4
CS(=O)(=O)N(CC(=O)Nc1ccccc1-c1ccccc1)c1cccc(F)c1	27*	2	-2	-5	5
CC(=NNC(=S)NC(C)C)c1ccc2c(c1)OCCO2	x	6	x	x	x
CN1C(=O)/C(=C\c2ccccc2OCc2ccccc2)SC1=S	-13	5	1	1	-2
Cc1cc(OC(=O)c2ccccc2C)c([N+](=O)[O-])c(=O)[nH]1	34*	7	0	2	3
COC(=O)c1ccccc1NC1=C/C(=N\S(=O)(=O)c2ccc(C(=O)O)cc2)c2ccccc2C1=O	24	90*	19	13	47*
COc1ccc(N(CC(=O)NN=Cc2ccc3c(c2)OCO3)S(=O)(=O)c2ccccc2)cc1	x	6	x	x	x
CCc1ccc(OCC(=O)NN=Cc2cc([N+](=O)[O-])ccc2N2CCCCCC2)cc1	x	7	x	x	x
COc1ccc(NC(=O)Nc2cc(C)cc(C)c2)cn1	18	1	0	-8	-3
Cc1cccc(NC(=S)NC(=NS(=O)(=O)c2ccccc2)c2ccccc2)c1	x	4	x	x	x
COc1ccccc1CNC(=O)CCCC(=O)n1nc(C)c2ccccc21	1	1	-10	1	-2
CNC(=O)C(C)Sc1ccc(S(=O)(=O)N2CCOCC2)cn1 (stereo not drawn)	22*	1	0	4	x
COc1ccc(CCn2c(C)cc3c(c2=O)C(c2ccncc2)C(C#N)=C(N)O3)cc1OC (stereo not drawn)	19*	0	-2	-1	x

Assay outcomes from PubChem.
